Measured values as given in publication PMC6424611 (Journal of molecular biology, 2019).
One block for each molecule: values may come before it. Where no end group is shown, it is not given here. The star is where a group is joined. Biotin = O=C1N[C@H]2[C@H](CS[C@H]2CCCCC(=O)*)N1; TTDS = NCCCOCCOCCOCCCNC(=O)CCC(=O)*

What was measured:
[1] = biological target: T1, GRID2IP-2 PDZ (Homo sapiens, UniProt A4D2P6); experiment: holdup assay; type: binding; conditions: words; GRID2IP
Method in brief: (§1)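 Automated holdup in triplicate measured biotinylated (N-terminal TTDS linker) RSK1 725–735 peptides, unphosphorylated or phosphorylated, against E. coli-expressed PDZome v2 domains. Soluble lysate was adjusted to ~4 μM, giving 255 domains for the unphosphorylated and 252 for the phosphorylated peptide. Binding intensity (BI) is the fraction of PDZ depleted from the fluid phase. BI 0.2 was the high-confidence threshold.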

[2] = tested on: first PDZ domain of Scribble; experiment: holdup assay; type: binding, human
[3] = biological target: T2, SNX27 PDZ (Homo sapiens, UniProt Q96L92); experiment: holdup assay; type: binding; conditions: words
[4] = biological target: T3, ARHGEF12 PDZ (Homo sapiens, UniProt Q9NZN5); experiment: holdup assay; type: binding; conditions: words
T3 sequence (Q9NZN5 72-151 limits assumed): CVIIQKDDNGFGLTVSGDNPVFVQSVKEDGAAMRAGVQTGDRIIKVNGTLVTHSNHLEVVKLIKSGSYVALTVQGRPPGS
Method in brief: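 Automated holdup against N-terminally biotinylated (TTDS linker) RSK1 725–735 peptides, unphosphorylated and phosphorylated, in triplicate. PDZome v2 clones were codon-optimized and expressed in E. coli, with soluble lysate adjusted to ~4 μM. BI is the PDZ fraction depleted from the fluid phase.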

[5] = biological target: T4, PARD3B-1 PDZ (Homo sapiens, UniProt Q8TEW8); experiment: holdup assay; type: binding; conditions: words; PARD3B
T4 sequence (Q8TEW8 201-289 limits assumed): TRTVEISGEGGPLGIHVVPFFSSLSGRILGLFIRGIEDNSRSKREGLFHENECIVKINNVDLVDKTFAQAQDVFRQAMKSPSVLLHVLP
Method in brief: as §1

[6] = tested on: first PDZ domain of NHERF (EBP50); experiment: holdup assay; type: binding, human
[7] = tested on: RhoA; experiment: G-LISA RhoA activation assay; type: cell-based; conditions: ARHGEF12 mutants, n=4
[8] = biological target: T4, PARD3B-1 PDZ; experiment: surface plasmon resonance; type: binding; conditions: internal standard; biotinylated HPV16 E6 peptide immobilized; steady state
Method in brief: (§2)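 Biacore SPR on a CM5 chip. Streptavidin was immobilized by EDC coupling, then biotinylated HPV16 E6 peptide was captured and extensively washed. Tandem Ni/MBP-purified MBP-PDZ domains were then injected. The E6 peptide served as an internal standard.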

[9] = biological target: GOPC PDZ (Homo sapiens, UniProt Q9HD26); experiment: surface plasmon resonance; type: binding; conditions: internal standard; biotinylated HPV16 E6 peptide immobilized; steady state
[10] = biological target: T2, SNX27 PDZ; experiment: surface plasmon resonance; type: binding; conditions: internal standard; biotinylated HPV16 E6 peptide immobilized; steady state
[11] = biological target: T5, SNTG2 PDZ (Homo sapiens, UniProt Q9NY99); experiment: surface plasmon resonance; type: binding; conditions: internal standard; biotinylated HPV16 E6 peptide immobilized; steady state
T5 sequence (Q9NY99 73-156 limits assumed): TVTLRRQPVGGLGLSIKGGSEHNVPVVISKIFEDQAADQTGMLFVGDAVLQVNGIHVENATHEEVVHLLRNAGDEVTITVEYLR
Method in brief: as §2

[12] = biological target: GORASP2 PDZ; experiment: surface plasmon resonance; type: binding, human; conditions: internal standard; biotinylated HPV16 E6 peptide immobilized; steady state
Method in brief: as §2

[13] = biological target: HTRA1 PDZ (Homo sapiens, UniProt Q92743); experiment: surface plasmon resonance; type: binding; conditions: internal standard; biotinylated HPV16 E6 peptide immobilized; steady state
Method in brief: as §2

[14] = biological target: T6, PDZD7-3 PDZ (Homo sapiens, UniProt Q9H5P4); experiment: surface plasmon resonance; type: binding; conditions: internal standard; biotinylated HPV16 E6 peptide immobilized; steady state
T6 sequence (Q9H5P4 862-934 limits assumed): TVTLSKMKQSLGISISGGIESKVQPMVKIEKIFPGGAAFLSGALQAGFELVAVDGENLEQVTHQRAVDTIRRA
Method in brief: as §2

[15] = biological target: T1, GRID2IP-2 PDZ; experiment: surface plasmon resonance; type: binding; conditions: internal standard; biotinylated HPV16 E6 peptide immobilized; steady state
Method in brief: as §2

[16] = biological target: T7, MAST1 PDZ (Homo sapiens, UniProt Q9Y2H9); experiment: surface plasmon resonance; type: binding; conditions: internal standard; biotinylated HPV16 E6 peptide immobilized; steady state
T7 sequence (Q9Y2H9 967-1055 limits assumed): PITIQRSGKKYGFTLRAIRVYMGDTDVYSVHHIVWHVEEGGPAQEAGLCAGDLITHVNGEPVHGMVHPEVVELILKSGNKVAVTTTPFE
Method in brief: as §2

[17] = tested on: GOPC; experiment: NanoBiT protein-protein interaction assay; type: cell-based, human; conditions: RSK1–GOPC sensor, 20 ng/ml EGF, serum-starved HEK293T, 60 min
Method in brief: (§3)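 Full-length RSK1 (N-terminal SmBiT) is paired with an N-terminal LgBiT fusion of the partner: ARHGEF12 isoform 2, GOPC isoform 2, PARD3B 1–913, or SYNJ2BP. Sensors are transiently co-expressed in HEK293T cells, which are serum-starved for 20 h from 4 h post-transfection and assayed with Nano-Glo at 24 h. Steady-state signal is referenced to the wild-type pair. For the EGF response (20 ng/ml, 60 min), signal is normalized to initial luminescence and to unstimulated furimazine decay. At least 6 replicates.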

[18] = tested on: ARHGEF12; experiment: NanoBiT protein-protein interaction assay; type: cell-based, human; conditions: RSK1–ARHGEF12 sensor, 20 ng/ml EGF, serum-starved HEK293T, 60 min
Method in brief: as §3

[19] = tested on: ERK2; experiment: NanoBiT protein-protein interaction assay; type: cell-based; conditions: RSK1–ERK2 sensor, 20 ng/ml EGF, serum-starved HEK293T, 60 min
Method in brief: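 Full-length RSK1 carries an N-terminal SmBiT tag, and full-length ERK2 is fused to LgBiT. HEK293T cells (DMEM, 10% FBS) are seeded at 2×10^4/well 24 h before FuGene HD co-transfection, then starved for 20 h in CO2-independent medium from 4 h post-transfection. After 20 ng/ml EGF, Nano-Glo luminescence is followed for 60 min and normalized to initial signal and to furimazine decay in unstimulated cells. At least 6 biological replicates.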

[20] = tested on: MAGI1; experiment: NanoBiT protein-protein interaction assay; type: cell-based, human; conditions: RSK1–MAGI1 sensor, 20 ng/ml EGF, serum-starved HEK293T, 60 min
Method in brief: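 Full-length RSK1 (N-terminal SmBiT) is co-expressed with full-length MAGI1–LgBiT in HEK293T cells by FuGene HD transfection, then serum-starved for 20 h in CO2-independent medium. Cells are read with Nano-Glo 24 h post-transfection. Steady-state luminescence of mutant sensors is referenced to the wild-type pair. For the 20 ng/ml EGF response, signal is followed for 60 min and normalized to initial luminescence and to furimazine decay in unstimulated cells. At least 6 biological replicates.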

[21] = tested on: SYNJ2BP; experiment: NanoBiT protein-protein interaction assay; type: cell-based, human; conditions: RSK1–SYNJ2BP sensor, 20 ng/ml EGF, serum-starved HEK293T, 60 min
Method in brief: as §3

[22] = tested on: PARD3B; experiment: NanoBiT protein-protein interaction assay; type: cell-based, human; conditions: RSK1–PARD3B sensor, 20 ng/ml EGF, serum-starved HEK293T, 60 min
Method in brief: as §3

T1 sequence (A4D2P6 279-356 limits assumed): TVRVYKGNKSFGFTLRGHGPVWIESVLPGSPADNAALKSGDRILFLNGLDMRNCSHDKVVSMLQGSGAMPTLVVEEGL
Sequence of HTRA1 PDZ (Q92743 365-467 limits assumed): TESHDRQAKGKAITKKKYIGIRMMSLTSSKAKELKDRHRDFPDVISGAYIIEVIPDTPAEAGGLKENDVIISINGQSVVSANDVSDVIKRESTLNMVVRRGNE

- effect of phosphorylation on binding [1]: mostly eliminated
- effect of phosphorylation on binding [3]: promoted by phosphorylation
- effect of phosphorylation on binding [4]: mostly eliminated
- affinity to both states of the RSK1 PBM [5]: comparable affinities to both states
Molecule: RSK1 PBM: PDZ binding motif of the RSK1 C-terminal tail ({Biotin-TTDS}-RRVRKLPSTTL)
- BI [2]: 0.17–0.18
- interaction detected [6]: did not detect any interaction

Molecule: S1288E: ARHGEF12 mutant mimicking the RSK1 phosphorylation site
- decrease of RhoA signal by ARHGEF12 mutation [7]: 20%

Molecule: CC(C)C[C@H](NC(=O)[C@H](CCC(N)=O)NC(=O)[C@@H](NC(=O)[C@H](CCC(=O)O)NC(=O)[C@H](CCCNC(=N)N)NC(=O)[C@H](CCCNC(=N)N)NC(=O)[C@@H](NC(=O)[C@H](CCCNC(=N)N)NC(=O)[C@H](CO)NC(=O)[C@@H](N)CO)[C@@H](C)O)[C@@H](C)O)C(=O)O [HPV16 E6]
- KD, SPR, HPV16 E6 [8]: no binding
- KD, SPR, HPV16 E6 [9]: no binding
- KD, SPR, HPV16 E6 [10]: no binding
- KD, SPR, HPV16 E6 [11]: no binding
- KD, SPR, HPV16 E6 [12]: no binding
- KD, SPR, HPV16 E6 [13]: no binding
- KD, SPR, HPV16 E6 [14]: no binding
- KD, SPR, HPV16 E6 [15]: no binding
- KD, SPR, HPV16 E6 [16]: no binding

Molecule: EGF: epidermal growth factor (Sigma-Aldrich), 20 ng/ml (NSDSECPLSHDGYCLHDGVCMYIEALDKYACNCVVGYIGERCQYRDLKWWELR; UniProt P01133 971-1023, looked up)
- change in luminescence after EGF [17]: decrease in luminescence
- change in luminescence after EGF [18]: decrease in luminescence
- change in luminescence after EGF [19]: time-modulated decrease of the luminescence signal
- change in luminescence after EGF [20]: decrease in luminescence
- change in luminescence after EGF [21]: increased luminescence
- change in luminescence after EGF [22]: did not show any change
